Assay results: ChEMBL document CHEMBL3774328, “Optimization by Molecular Fine Tuning of Dihydro-β-agarofuran Sesquiterpenoids as Reversers of P-Glycoprotein-Mediated Multidrug Resistance” (J Med Chem, 2016)

Key:
[1] = target: T1, ATP-dependent translocase ABCB1 (Homo sapiens, UniProt P08183); experiment: Inhibition of human MDR1 expressed in mouse NIH/3T3 cells assessed as reduction in daunomycin IC50 at 3 uM by MTT assay; type: cell-based; settings: nih3t3, 3 µM
Summary of the method: (§1)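 Parental NIH-3T3 and MDR1-G185 cells were grown in DMEM with 10% iFBS. They were exposed to increasing DNM or VLB (up to 500 ng/mL) with or without compound at fixed 1, 3 or 10 μM. Growth was read by MTT, and IC50 came from a four-parameter logistic fit. Reversal index = IC50 without compound / IC50 with compound in MDR1 cells. Mean ± SD of two independent experiments in triplicate.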

[2] = Intrinsic cytotoxicity against mouse NIH/3T3 cells assessed as cell growth at 60 uM by MTT assay; type: cell-based, NIH3T3; settings: read-out: Activity
Summary of the method: (§2)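 Intrinsic cytotoxicity was measured by MTT in parental NIH-3T3 and MDR1-G185 cells. CC50 came from a four-parameter logistic fit. The top tested concentration was 60 μM, limited by DMSO toxicity, and growth at 60 μM is given as % of untreated control. Mean ± SD of three independent experiments in duplicate.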

[3] = Intrinsic cytotoxicity against mouse NIH/3T3 cells transfected with human MDR1 by MTT assay; type: ADME, cell-based, NIH3T3; summary of the method: as §2
[4] = Intrinsic cytotoxicity against mouse NIH/3T3 cells by MTT assay; type: cell-based, NIH3T3; summary of the method: as §2
[5] = target: T1, ATP-dependent translocase ABCB1; experiment: Inhibition of human MDR1 expressed in mouse NIH/3T3 cells assessed as reduction in vinblastine IC50 at 3 uM by MTT assay; type: cell-based; settings: nih3t3, 3 µM; summary of the method: as §1
[6] = target: T1, ATP-dependent translocase ABCB1; experiment: Inhibition of human MDR1 expressed in mouse NIH/3T3 cells assessed as reduction in daunomycin IC50 at 10 uM by MTT assay; type: cell-based; settings: nih3t3, 10 µM; summary of the method: as §1
[7] = target: T1, ATP-dependent translocase ABCB1; experiment: Inhibition of human MDR1 expressed in mouse NIH/3T3 cells assessed as reduction in vinblastine IC50 at 1 uM by MTT assay; type: cell-based; settings: nih3t3, 1 µM; summary of the method: as §1
[8] = target: T1, ATP-dependent translocase ABCB1; experiment: Inhibition of human MDR1 expressed in mouse NIH/3T3 cells assessed as reduction in daunomycin IC50 at 1 uM by MTT assay; type: cell-based; settings: nih3t3, 1 µM
Summary of the method: as §1, with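 “fit.” for “fit. Reversal index = IC50 without compound / IC50 with compound in MDR1 cells.”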

[9] = target: T1, ATP-dependent translocase ABCB1; experiment: Inhibition of human MDR1 expressed in mouse NIH/3T3 cells assessed as reduction in vinblastine IC50 at 10 uM by MTT assay; type: cell-based; settings: nih3t3, 10 µM; summary of the method: as §1
[10] = target: T1, ATP-dependent translocase ABCB1; experiment: Inhibition of human MDR1 expressed in mouse NIH/3T3 cells assessed as inhibition of daunomycin efflux incubated for 30 mins by flow cytometry; type: cell-based, NIH3T3
Summary of the method: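 Ki for DNM efflux. MDR1-G185 NIH-3T3 cells were incubated 30 min at 37 °C with DNM (2 μM) and varying compound concentrations, then read by flow cytometry. Fluorescence was converted to % P-gp inhibition, normalized to cells treated with 5 mM sodium orthovanadate (100%). Ki was fitted from I = (Imax × S)/(Ki + S). Mean ± SD of three independent experiments in triplicate.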

[11] = target: T1, ATP-dependent translocase ABCB1; experiment: Inhibition of human MDR1 expressed in mouse NIH/3T3 cells assessed as daunomycin retention at 10 uM incubated for 30 mins by flow cytometry; type: cell-based; parameters: scale not given: the % may be the effect or the level left; settings: nih3t3, 0.5 h
Summary of the method: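 DNM retention by flow cytometry. MDR1-G185 NIH-3T3 cells in log phase were seeded 24 h before at 10^5 cells/well. They were incubated 30 min at 37 °C in DMEM + 10% iFBS with DNM (2 μM), with or without compound (10 μM). Cells were then washed twice in ice-cold PBS, trypsinized and read immediately for single-cell fluorescence.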

T1 sequence (P08183 whole entry): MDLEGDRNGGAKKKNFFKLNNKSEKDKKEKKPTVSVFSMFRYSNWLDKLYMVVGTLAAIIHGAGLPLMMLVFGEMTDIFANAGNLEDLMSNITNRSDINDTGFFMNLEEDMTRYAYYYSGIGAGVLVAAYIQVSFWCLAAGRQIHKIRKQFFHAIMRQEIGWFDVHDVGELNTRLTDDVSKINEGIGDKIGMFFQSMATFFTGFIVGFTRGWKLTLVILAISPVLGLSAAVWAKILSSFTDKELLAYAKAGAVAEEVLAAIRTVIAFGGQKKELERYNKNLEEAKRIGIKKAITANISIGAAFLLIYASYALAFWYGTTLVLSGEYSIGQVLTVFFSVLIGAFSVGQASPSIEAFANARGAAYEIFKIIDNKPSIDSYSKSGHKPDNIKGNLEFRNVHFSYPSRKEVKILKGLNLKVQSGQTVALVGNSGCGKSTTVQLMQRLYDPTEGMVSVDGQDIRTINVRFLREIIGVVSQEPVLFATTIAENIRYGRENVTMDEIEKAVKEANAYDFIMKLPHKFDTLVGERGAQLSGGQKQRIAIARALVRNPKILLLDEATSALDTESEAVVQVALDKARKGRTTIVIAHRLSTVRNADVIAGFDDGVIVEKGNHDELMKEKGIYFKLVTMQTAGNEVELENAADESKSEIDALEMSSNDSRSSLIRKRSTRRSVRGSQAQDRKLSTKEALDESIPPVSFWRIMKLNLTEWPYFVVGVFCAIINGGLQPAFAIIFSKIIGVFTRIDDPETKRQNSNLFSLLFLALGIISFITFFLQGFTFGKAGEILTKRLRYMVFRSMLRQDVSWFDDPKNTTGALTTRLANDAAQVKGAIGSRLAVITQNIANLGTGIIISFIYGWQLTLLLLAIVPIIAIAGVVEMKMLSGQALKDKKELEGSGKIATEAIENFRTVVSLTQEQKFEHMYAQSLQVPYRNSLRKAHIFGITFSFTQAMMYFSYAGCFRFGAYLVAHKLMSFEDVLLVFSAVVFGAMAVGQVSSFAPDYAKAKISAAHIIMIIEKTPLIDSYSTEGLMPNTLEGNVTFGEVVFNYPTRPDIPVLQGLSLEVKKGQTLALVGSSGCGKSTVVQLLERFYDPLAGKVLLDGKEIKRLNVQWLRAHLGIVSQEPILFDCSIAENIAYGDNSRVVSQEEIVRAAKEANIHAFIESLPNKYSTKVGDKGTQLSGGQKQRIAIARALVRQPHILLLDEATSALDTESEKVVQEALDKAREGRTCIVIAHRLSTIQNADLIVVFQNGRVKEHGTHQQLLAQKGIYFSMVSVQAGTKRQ

Row | SMILES | fold change (FC) [1] | fold change (FC) [5] | fold change (FC) [6] | fold change (FC) [7] | fold change (FC) [8] | fold change (FC) [9] | Ki [10] [nM] | Activity [11] [%] | viability at 60 µM [2] [%] | CC50 [3] [µM] | CC50 [4] [µM]
1 | CC(=O)O[C@H]1CC[C@](C)(O)[C@]23OC(C)(C)[C@H]([C@H](OC(=O)/C=C\c4ccccc4)[C@H](OC(=O)c4ccccc4)[C@]12C)[C@H]3OC(=O)c1cnccn1 | 5.2 | 18.7 | 9 | 5.2 | 3.2 | 39.6 | 420 |  | 68.3 | 31.2 | > 60
2 | C=C1CC[C@H](OC(C)=O)[C@@]2(C)[C@@H](OC(=O)c3ccccc3)[C@@H](OC(=O)/C=C/c3ccccc3)[C@@H]3[C@@H](OC(=O)CCl)[C@]12OC3(C)C |  |  |  |  |  |  |  | 66 |  |  | 
3 | CC(=O)O[C@H]1CC[C@](C)(O)[C@]23OC(C)(C)[C@H]([C@H](OC(=O)/C=C/c4ccccc4)[C@H](OC(=O)c4ccccc4)[C@]12C)[C@H]3OC(=O)CCC(=O)OC1CCCCC1O (stereo partly specified) | 11 | 40.3 | 12.8 | 9.9 | 3.9 | 107.8 | 460 |  |  | 19.9 | 24.3
4 | CC(=O)O[C@H]1CC[C@](C)(OC(=O)CN2CCOCC2)[C@]23OC(C)(C)[C@H]([C@H](OC(=O)/C=C/c4ccccc4)[C@H](OC(=O)c4ccccc4)[C@]12C)[C@H]3OC(C)=O | 10.9 | 49.6 | 16.1 | 21.1 | 5.7 | 173.4 | 310 |  |  | 33.1 | 36.2
5 | CC(=O)O[C@H]1CC[C@](C)(O)[C@@]23OC(C)(C)[C@@H](C2=O)[C@H](OC(=O)/C=C/c2ccccc2)[C@H](OC(=O)c2ccccc2)[C@]13C | 10.4 | 29.4 | 15.9 | 11.6 | 5.2 | 106.3 | 630 |  |  | 34.8 | 18.9
6 | CC(=O)O[C@H]1CC[C@@H](C)[C@]23OC(C)(C)[C@H]([C@H](OC(=O)CCc4ccccc4)[C@H](OC(=O)c4ccccc4)[C@]12C)[C@H]3O |  |  |  |  |  |  | 400 |  | 72.3 | 14.2 | > 60
7 | CC(=O)O[C@H]1CC[C@](C)(O)[C@]23OC(C)(C)[C@H]([C@H](OC(=O)CCc4ccccc4)[C@H](OC(=O)c4ccccc4)[C@]12C)[C@H]3O | 8.1 | 23.6 | 11.6 | 11.1 | 3.3 | 43.8 | 470 |  |  | 30.3 | 25.4
8 | CC(=O)O[C@H]1CC[C@](C)(O)[C@]23OC(C)(C)[C@H]([C@H](OC(=O)/C=C/c4ccccc4)[C@H](OC(=O)c4ccccc4)[C@]12C)[C@H]3OC(=O)c1ccccc1 | 10.1 | 33.6 | 17.5 | 13.9 | 6.2 | 126.2 | 500 |  | 64.1 | 30.6 | > 60
9 | C=C1CC[C@H](OC(C)=O)[C@@]2(C)[C@@H](OC(=O)c3ccccc3)[C@@H](OC(=O)/C=C/c3ccccc3)[C@@H]3[C@@H](OS(C)(=O)=O)[C@]12OC3(C)C |  |  |  |  |  |  |  | 66 |  |  | 
10 | CC(=O)O[C@H]1CC[C@](C)(O)[C@]23OC(C)(C)[C@H]([C@H](OC(=O)/C=C\c4ccccc4)[C@H](OC(=O)c4ccccc4)[C@]12C)[C@H]3OC(=O)c1ccccc1 | 14.5 | 30.1 | 14.7 | 15.5 | 4.1 | 59.5 | 250 |  |  | 25.9 | 27.2
11 | CC(=O)O[C@H]1CC[C@](C)(Cl)[C@]23OC(C)(C)[C@H]([C@H](OC(=O)/C=C/c4ccccc4)[C@H](OC(=O)c4ccccc4)[C@]12C)[C@H]3Cl | 12.9 | 33 | 14.8 | 11.6 | 5.2 | 113.9 | 1340 |  |  | 31.4 | 43.7
12 | C=C1CC[C@H](OC(C)=O)[C@@]2(C)[C@@H](OC(=O)c3ccccc3)[C@@H](OC(=O)/C=C/c3ccccc3)[C@@H]3[C@@H](O)[C@]12OC3(C)C |  |  |  |  |  |  |  | 66 |  |  | 

Further lines, with some results ahead:

Row | fold change (FC) [1] | fold change (FC) [5] | fold change (FC) [6] | fold change (FC) [7] | fold change (FC) [8] | fold change (FC) [9] | Ki [10] [nM] | Activity [11] [%] | SMILES | viability at 60 µM [2] [%] | CC50 [3] [µM] | CC50 [4] [µM]
13 |  |  |  |  |  |  | 260 |  | CCOC(=O)CCC(=O)O[C@@H]1[C@H]2[C@H](OC(=O)/C=C/c3ccccc3)[C@H](OC(=O)c3ccccc3)[C@]3(C)[C@@H](OC(C)=O)CC[C@](C)(O)[C@@]13OC2(C)C |  | 15.3 | 58.9
14 |  |  |  |  |  |  | 320 |  | CCCC(=O)O[C@@H]1[C@H]2[C@H](OC(=O)/C=C/c3ccccc3)[C@H](OC(=O)c3ccccc3)[C@]3(C)[C@@H](OC(C)=O)CC[C@](C)(O)[C@@]13OC2(C)C |  | 18.3 | 44.9
15 |  |  |  |  |  |  | 240 |  | CC(=O)O[C@H]1CC[C@](C)(O)[C@]23OC(C)(C)[C@H]([C@H](OC(=O)/C=C/c4ccccc4)[C@H](OC(=O)c4ccccc4)[C@]12C)[C@H]3OC(=O)C1CC1 |  | 11.2 | 50.3
16 |  |  |  |  |  |  | 410 |  | CCC(C)C(=O)O[C@@H]1[C@H]2[C@H](OC(=O)/C=C/c3ccccc3)[C@H](OC(=O)c3ccccc3)[C@]3(C)[C@@H](OC(C)=O)CC[C@](C)(O)[C@@]13OC2(C)C (stereo partly specified) | 57.3 | 13.2 | > 60
17 | 7.5 | 26.8 | 10.6 | 6.5 | 2.6 | 145.9 | 500 |  | CC(=O)O[C@H]1CC[C@](C)(O)[C@]23OC(C)(C)[C@H]([C@H](OC(=O)/C=C/c4ccccc4)[C@H](OC(=O)c4ccccc4)[C@]12C)[C@H]3OC(=O)CCC(=O)OCCO |  | 29.2 | 27.7
18 |  |  |  |  |  |  | 230 |  | COC(=O)CCC(=O)O[C@@H]1[C@H]2[C@H](OC(=O)/C=C/c3ccccc3)[C@H](OC(=O)c3ccccc3)[C@]3(C)[C@@H](OC(C)=O)CC[C@](C)(O)[C@@]13OC2(C)C |  | 17.6 | 36.4
19 |  |  |  |  |  |  | 290 | 83 | CC(=O)O[C@H]1CC[C@](C)(O)[C@]23OC(C)(C)[C@H]([C@H](OC(=O)/C=C/c4ccccc4)[C@H](OC(=O)c4ccccc4)[C@]12C)[C@H]3OC(C)=O |  | 18.3 | 26.3
20 | 24 | 19.7 | 30.3 | 12.1 | 7 | 77 |  |  | CC(=O)O[C@H]1CC[C@](C)(O)[C@]23OC(C)(C)[C@H]([C@H](OC(=O)/C=C\c4ccccc4)[C@H](OC(=O)c4ccccc4)[C@]12C)[C@H]3OC(C)=O |  | 22.9 | 12
21 |  |  |  |  |  |  | 310 |  | CC(=O)O[C@H]1CC[C@](C)(O)[C@]23OC(C)(C)[C@H]([C@H](OC(=O)/C=C/c4ccccc4)[C@H](OC(=O)c4ccccc4)[C@]12C)[C@H]3OC(=O)CBr |  | 5.7 | 8.6
22 | 12.3 | 37.7 | 15.9 | 7.5 | 6 | 103.6 | 610 |  | COC(=O)CCCC(=O)O[C@@H]1[C@H]2[C@H](OC(=O)/C=C/c3ccccc3)[C@H](OC(=O)c3ccccc3)[C@]3(C)[C@@H](OC(C)=O)CC[C@](C)(O)[C@@]13OC2(C)C | 71.3 | 28.2 | > 60
